Shown are actives, neighbours in structure and some others; about 8.2% of the full set was active somewhere.
D1 mod – allosteric modulators of human D1 dopamine receptor; hit rate 5.9% among 58,000; HEK293 D1, CRE-luciferase, dopamine EC30 potentiation; actives deviate in either direction; AID 641; B-score at 10 µM;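 active = luminescence count or its row- and column-corrected plate score outside the 99.7% band of the plate's sample wells, on either side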
SF-1 act – SF-1 (human) activation | CHO-K1 Gal4-SF-1 LBD luciferase reporter; % increase over DMSO SF-1-specific signal | activation, % at 10 µM | hit rate 1.9% among 65,000 | AID 522;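 active = activation above the mean activation of all tested compounds plus 3 SD, cut at about 50% in these data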
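Assay system: CHO-K1 cells co-transfected with Gal4 DBD–human SF-1 LBD, 5xGal4 luciferase reporter / Input: 4,000 cells per well / Incubation: 20 h compound exposure at 37 °C after 1 h cell settling / Detection: SteadyLite luciferase luminescence / Control set: DMSO negative control and −SF1 background wells / Replication: one test per compound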
M1 ag – agonists of M1 muscarinic receptor. CHO-M1 cells, Fluo-4 calcium fluorescence, agonist mode; active compounds read high. B-score at 10 µM. hit rate 3% among 64,000. AID 626;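 active = fluorescence rise, raw or as B-score row- and column-corrected plate score, outside the 99.7% band of its plate's samples, either direction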
HePTP inh – human HePTP phosphatase inhibition; P35236; recombinant HePTP phosphatase activity, OD absorbance; inhibition, % at 20 µM; hit rate 0.64% among 110,000; in the data active = inhibition above about 50%
Target sequence (P35236 whole entry, looked up): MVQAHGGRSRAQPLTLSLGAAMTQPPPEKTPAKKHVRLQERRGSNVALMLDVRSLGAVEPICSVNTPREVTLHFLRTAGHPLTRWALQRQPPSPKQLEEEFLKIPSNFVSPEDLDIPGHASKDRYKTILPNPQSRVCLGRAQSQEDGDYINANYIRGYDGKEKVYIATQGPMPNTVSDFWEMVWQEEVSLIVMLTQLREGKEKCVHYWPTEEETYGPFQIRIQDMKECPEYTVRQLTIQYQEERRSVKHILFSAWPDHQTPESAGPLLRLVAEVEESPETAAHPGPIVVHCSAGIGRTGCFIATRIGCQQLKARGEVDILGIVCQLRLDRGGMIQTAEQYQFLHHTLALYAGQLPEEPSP
M1 antagonist – M1 muscarinic receptor (rat) antagonism | P08482 | CHO-M1 cells, Fluo-4 calcium, ACh EC80 antagonist mode; active compounds read low | B-score at 10 µM | hit rate 3.4% among 64,000 | AID 628;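 active = calcium fluorescence response, raw or row-and-column corrected B-score, differing from the plate sample mean either way at a set confidence level, mostly lower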
RORa activator – activates the human nuclear receptor RORA; activation, % at 10 µM; CHO-K1 Gal4-RORA LBD luciferase reporter, luminescence; percent increase over mock-subtracted basal signal; P35398; hit rate 1.5% among 65,000; AID 560;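 active = activation above the mean of all tested compounds plus 3 SD, cut at about 49% in these data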
A number is an active result; n = inactive; x = no result given; ! = a repeat was not active.

SMILES | D1 mod | SF-1 act | M1 ag | HePTP inh | M1 antagonist | RORa activator
Cn1c(-c2ccc3ccccc3n2)nc2cnccc21 | n | 64.7 | n | n | n | 54.6
COCCn1c(=O)c2c3c(sc2n(CC(N)=O)c1=O)CCCC3 | n | n | n | n | n | n
COCc1cc(C)nc(N2CCOCC2)c1C#N | x | n | n | n | n | n
CC(NC(=O)c1c(NC(=O)c2ccco2)sc2c1CCCCC2)c1ccccc1 (stereo not given) | x | x | x | n | x | x
CC1(C)Cc2nc3sc4c(SCC(=O)NCc5ccco5)ncnc4c3cc2CO1 | n | 81.0 | n | n | n | n
CCN(CC)c1ccc(NC(=O)c2cccc(C)c2OC)c(C)c1 | n | 65.6 | n | n | n | 72.8
Cc1nn(-c2ccc(F)cc2)c2sc(C(=O)OCC(=O)N3CCC(C)CC3)cc12 | n | n | n | n | n | n
O=C(Nc1nc2ccccc2s1)C1CCCO1 (stereo not given) | n | 59 | n | n | n | n
COc1ccc(-c2nnn(CC(=O)N(Cc3cccs3)C(C)C(=O)NC3CCCC3)n2)cc1OC (stereo not given) | 4 | n | n | n | n | n
O=C1NC(=O)N(c2ccc(Br)cc2)C(=O)/C1=C/c1ccco1 | x | x | x | 104 | x | x
O=C(NCCc1ccccc1)c1cnc2sccn2c1=O | n | n | n | n | n | 83.6
CCNC(=O)c1cc2c(=O)n3cccc(C)c3nc2n(CCc2ccccc2)c1=N | n | n | n | n | n | n
CCOC(=O)N1CCN(C(=O)Nc2cccc3ccccc23)CC1 | x | x | x | n | x | x
COc1ccc(CCNc2oc(COc3ccccc3Cl)nc2C#N)cc1OC | n | n | n | n | n | n
COc1ccc(Oc2coc3c(CN4CCOCC4)c(O)ccc3c2=O)cc1 | x | x | x | n | x | x
Cc1csc2nc(CSc3nc4ccccc4o3)c(Br)n12 | n | 61.1 | n | n | n | n
CC(Oc1ccc(-c2ccccc2)cc1)C(=O)N1CCOCC1 (stereo not given) | n | n | n | n | n | n
CC(=O)CC(=O)Nc1cccc([N+](=O)[O-])c1 | x | x | x | n | x | x
Brc1ccc2c(c1)c1nc3ccccc3nc1n2CCN1CCOCC1 | 4.3 | n | n | n | n | n
O=C(Nc1ccc(F)cc1F)c1ccc(COc2c(F)c(F)cc(F)c2F)o1 | n | n | n | n | n | n
CCCOc1ccc(-c2nnc(NC(=O)Nc3ccccc3)s2)cc1 | x | x | x | n | x | x
c1ccc(OCCSc2nnc3sc4ccccc4n23)cc1 | -6.03 | n | n | n | n | n
N#C/C(C(=O)N1CCCCC1)=C1\Nc2ccccc2S1 | n | 50 | n | n | n | n
COC(=O)c1cc(=O)c2ccc(OC)cc2o1 | n | n | n | n | n | n
COc1ccc(-c2cn3c4c(sc3n2)CCCC4)cc1 | -4.95 | n | n | n | n | n
SMILES | D1 mod | SF-1 act | M1 ag | HePTP inh | M1 antagonist | RORa activator
O=C(NC(=S)Nc1ccc(N2CCOCC2)cc1)c1ccco1 | x | x | x | n | x | x
CCOC(=O)c1c(NC(C)=O)sc2c1CC(C)(CC)OC2 (stereo not given) | x | x | x | n | x | x
COCCCNC(=O)CCn1c(=O)c2ccccc2n(CC(=O)Nc2c(C)cccc2C)c1=O | x | n | x | n | x | n
O=C1NC(=O)N(c2ccc(Cl)cc2)C(=O)/C1=C/c1ccc(I)o1 | x | x | x | 96 | x | x
COc1ccccc1-n1c(=O)[nH]c2c(C(N)=O)nc(C3CCCCC3)nc21 | n | n | n | n | n | n
O=C1NC(=S)N(c2ccccc2F)C(=O)/C1=C/c1ccc(I)o1 | x | x | x | 104 | x | x
Cc1ccc(N2CC(C(=O)Nc3ccccc3C(C)C)CC2=O)cc1 (stereo not given) | x | x | x | n | x | x
Cc1nnc(SC(C)C(=O)Nc2ccc3c(c2)OCCO3)s1 (stereo not given) | n | n | n | n | n | n
O=C(Oc1ccc(-c2ccccc2)cc1)N1CCOCC1 | n | n | n | n | n | 60.6
COc1ccc(Nc2ncc3c(n2)CC(c2ccccc2)CC3=O)cc1 (stereo not given) | 9.8 | n | n | n | n | n
Cc1nc2sc(C(c3ccccc3)N3CCOCC3)c(O)n2n1 (stereo not given) | n | n | n | x | n | n
O=C(NCCCn1ccnc1)c1cc(-c2cccs2)on1 | n | 67.0 | n | n | n | 91.8
CC(C)(C)n1ncc2c(=O)n(CC(=O)c3ccccc3)cnc21 | n | 93.4 | n | n | n | 54.9
CCc1ccc(N2C(=O)/C(=C/c3ccc(I)o3)C(=O)NC2=S)cc1 | x | x | x | 105 | x | x
O=C(Nc1ccc(-c2nc3ccccc3[nH]2)cc1)c1ccco1 | x | 77.5 | n | n | n | n
COc1ccc(N(CC(=O)NCCc2ccccc2)S(C)(=O)=O)cc1Cl | x | x | x | n | x | x
CCn1c(=O)c2cc(C(=O)N3CCN(C(=O)c4ccco4)CC3)sc2c2ccccc21 | n | n | 5.2 | n | n | n
COc1ccc(-n2ccc(=O)c3c2CCCC3=O)cc1 | x | n | n | n | n | n
CN1CCN(CCCNC(=O)c2cc3c(-c4ccc(Cl)cc4)nn(C)c3s2)CC1 | -2.03 | n | n | n | n | n
COc1ccccc1-c1nnc(NC(=O)C(C)C)s1 | n | n | n | n | n | n
Cn1c(SCc2nc3ccccc3[nH]2)nnc1-c1cnccn1 | n | n | n | n | n | n
CCCC(=O)Nc1ccc(O)c(-c2nc3cc(C)ccc3o2)c1 | x | x | x | n | x | x
COc1ccc(OCC(O)CN(C)S(=O)(=O)O)cc1 (stereo not given) | x | x | x | n | x | x
O=c1oc(-c2cccnc2)nc2ccccc12 | -4.51 | n | n | n | n | n
O=C(Nc1cccc(-c2nnc(-c3ccccc3)o2)c1)C1CCCCC1 | n | 53.2 | n | n | n | 49.3
SMILES | D1 mod | SF-1 act | M1 ag | HePTP inh | M1 antagonist | RORa activator
O=C1c2ccccc2-c2ncnc3cccc1c23 | 12.7 | n | n | n | n | n
O=C1N=C(c2ccccc2)S/C1=C\c1ccccc1 | x | x | x | n | x | x
Clc1cccc(Cl)c1Cn1cnc(=NCc2ccco2)c2[nH]cnc21 | n | n | n | n | n | n
COCCn1c(=O)[nH]c2cc(C(=O)NCCN3CCN(c4ccccc4F)CC3)ccc2c1=O | n | n | x | n | x | n
Nc1cc(-c2nn[nH]n2)ccc1F | n | n | n | n | n | n
O=c1c2ccccc2nc2ccc(NCc3ccco3)nn12 | n | n | n | n | n | 53.2
COC(=O)c1[nH]c(C)c(/C(O)=C2\C(=O)C(=O)N(CCN(C)C)C2c2ccco2)c1C (stereo not given) | n | n | n | n | n | n
Brc1ccc(-c2cnc(-c3cccs3)o2)cc1 | n | 51.9 | n | n | n | n
CCc1nc2oc3ccccc3c(=O)c2c(=O)n1-c1ccccc1 | n | 71 | n | n | n | n
C=CCN1C(=O)C2(c3ccccc31)C1CCCC=C1C(C#N)=C(N)C2(C#N)C#N (stereo not given) | n | n | n | n | n | n
Cc1ccccc1NC(=S)NC(=O)/C=C/c1ccccc1 | x | x | x | n | x | x
CCn1ccc(C(=O)Nc2ccc(Cl)cn2)n1 | n | 77.8 | n | n | n | 58.8
O=C1NN(c2ccc(I)cc2)C(=O)/C1=C\c1ccccc1O | x | x | x | 92.2 | x | x

Compound activity deposited in PubChem BioAssay by several laboratories.
